Reference: ChEMBL document CHEMBL1148948, “Biotransformation of nobiletin by Aspergillus niger and the antimutagenic activity of a metabolite, 4'-hydroxy-5,6,7,8,3'-pentamethoxyflavone” (2004)
Calls of active or inactive are those of the source.

How the values were obtained:
Assay type in all cases: functional, organism-based
Details in all cases: Salmonella enterica subsp. enterica serovar Typhimurium
Salmonella typhimurium [1] = assay: Antimutagenic activity in Salmonella Typhimurium TA1535 carrying pSK1002 containing umuC'-lacZ fused gene assessed as suppression of 0.1 j/M2 UV light-induced SOS response to alteration in DNA synthesis measured by beta-galactosidase activity by Umu test
In short: (§1)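 S. typhimurium TA1535/pSK1002 (umuC′-′lacZ fusion on the plasmid). The overnight culture was diluted 50-fold in fresh TGA medium and grown at 37 °C to A600 0.25-0.30. SOS induction was read as β-galactosidase activity in Miller units. The S9 mix used rat liver S9 (phenobarbital/5,6-benzoflavone-pretreated males) with G-6-P, NADH and NADPH cofactors.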

Salmonella typhimurium [2] = assay: Antimutagenic activity in Salmonella Typhimurium TA1535 carrying pSK1002 containing umuC'-lacZ fused gene assessed as suppression of furyfuramide-induced SOS response to alteration in DNA synthesis measured by beta-galactosidase activity by Umu test; in short: as §1
Salmonella typhimurium [3] = assay: Antimutagenic activity in Salmonella Typhimurium TA1535 carrying pSK1002 containing umuC'-lacZ fused gene assessed as suppression of Trp-P-1-induced SOS response to alteration in DNA synthesis measured by beta-galactosidase activity by Umu test; in short: as §1
Salmonella typhimurium [4] = assay: Antimutagenic activity in Salmonella Typhimurium TA1535 carrying pSK1002 containing umuC'-lacZ fused gene assessed as suppression of MeIQ-induced SOS response to alteration in DNA synthesis measured by beta-galactosidase activity by Umu test; in short: as §1

Measured: Activity

COc1ccc(-c2cc(=O)c3c(OC)c(OC)c(OC)c(OC)c3o2)cc1OC
active: all assays above
